Converted amounts (≈) assume the structure as drawn.
Key:
Rattus norvegicus [1] = experiment: Antiinflammatory activity against turpentine oil-induced granuloma pouch in anaesthetized Albino rat sub-acute inflammatory model at 20 mg/kg, po 1 hr before turpentine oil challenge for 7 days assessed after 8 days; assay type: functional
Summary of the method: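 Dorsal subcutaneous pouch made in ether-anaesthetised rats with 2 mL air, then 0.5 mL turpentine oil. Test compounds 20 mg/kg po, diclofenac Na 10 mg/kg po, started 1 h before turpentine and continued 7 days. Exudate aspirated on day 8 under anaesthesia; volume measured; % inhibition = (Vcontrol − Vtreated)/Vcontrol × 100; N = 5.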

Rattus norvegicus [2] = experiment: Antiinflammatory activity against formalin-induced paw edema in anaesthetized Albino rat acute inflammatory model at 20 mg/kg, po dosed 1 hr before formalin challenge assessed after 3 hrs; assay type: functional
Summary of the method: (§1)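 Rats in groups of five plus control; test compounds 20 mg/kg po, diclofenac Na 10 mg/kg po, given 1 h before 0.1 mL 2% formalin injected subplantar into left hind paw under light ether anaesthesia. Paw volume by water plethysmometer at 0 and 1, 2, 3, 4 h after formalin; % anti-inflammatory activity versus control; mean ± SE, N = 5.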

Rattus norvegicus [3] = experiment: Antiinflammatory activity against formalin-induced paw edema in anaesthetized Albino rat acute inflammatory model at 20 mg/kg, po dosed 1 hr before formalin challenge assessed after 1 hr; assay type: functional; summary of the method: as §1
Rattus norvegicus [4] = experiment: Toxicity in Albino rat assessed as induction of gastric ulceration at 300 mg/kg, po twice a day after 2 hrs; assay type: organism-based, Stomach; design: dose 300 mg/kg, route oral; conditions: in vivo
Summary of the method: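 Male albino rats (180–200 g), five per group, fasted 12 h with water ad libitum. Oral dosing at 300 mg/kg; the results text gives two doses at a 2 h interval, while the methods give two equal doses at 0 and 12 h over three days. Controls received 1% gum acacia orally. Rats were killed with ether 6 h after the last dose, and stomachs were inspected grossly for ulceration and hyperemia.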

Rattus norvegicus [5] = experiment: Analgesic activity in Albino rat assessed as tail withdrawal response at 20 mg/kg, po after 3 hrs; assay type: functional
Summary of the method: (§2)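 Male albino rats, 120–150 g, groups of five plus untreated control; test compounds 20 mg/kg po, diclofenac Na 10 mg/kg po. Tail immersed in 55 °C water; withdrawal reaction time read 1, 2 and 3 h after dosing; percentage increase in reaction time over basal computed; mean ± SE of five animals.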

Rattus norvegicus [6] = experiment: Antiinflammatory activity against formalin-induced paw edema in anaesthetized Albino rat acute inflammatory model at 20 mg/kg, po dosed 1 hr before formalin challenge assessed after 2 hrs; assay type: functional; summary of the method: as §1
Rattus norvegicus [7] = experiment: Antiinflammatory activity against formalin-induced paw edema in anaesthetized Albino rat sub-acute inflammatory model at 20 mg/kg, po measured on day 1; assay type: functional
Summary of the method: (§3)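 Sub-acute paw edema: test compounds 20 mg/kg po daily for 7 days, diclofenac Na 10 mg/kg po; 0.1 mL 2% formalin injected subplantar into left hind paw under light ether anaesthesia on days 1 and 3, 1 h after dosing. Paw volume measured on day 1 and day 8; % anti-inflammatory activity; N = 5 rats.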

Bacillus subtilis = experiment: Antimicrobial activity against Bacillus subtilis NRRL B-14819 after 24 hrs by twofold serial dilution method; assay type: functional
Summary of the method: (§4)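 Broth microdilution in Müller–Hinton broth on compounds with agar-diffusion inhibition zones ≥14 mm (disks with 1 mg/mL in DMSO, 37 °C, 24 h, triplicate).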

[8] = Acute toxicity in Albino rat after 24 hrs; assay type: organism-based; conditions: in vivo, read-out: ALD50
Summary of the method: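 Male rats, 180–200 g, groups of five, fasted 24 h before dosing; compounds given orally in graded doses of 0.1–3.0 g/kg; mortality recorded at each dose level after 24 h to estimate approximate acute lethal dose (ALD50).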

Rattus norvegicus [9] = experiment: Analgesic activity in Albino rat assessed as tail withdrawal response at 20 mg/kg, po after 2 hrs; assay type: functional; summary of the method: as §2
Rattus norvegicus [10] = experiment: Antiinflammatory activity against formalin-induced paw edema in anaesthetized Albino rat sub-acute inflammatory model at 20 mg/kg, po for 7 days measured on day 8; assay type: functional; summary of the method: as §3
Rattus norvegicus [11] = experiment: Antiinflammatory activity against formalin-induced paw edema in anaesthetized Albino rat acute inflammatory model at 20 mg/kg, po dosed 1 hr before formalin challenge assessed after 4 hrs; assay type: functional; summary of the method: as §1
Rattus norvegicus [12] = experiment: Analgesic activity in Albino rat assessed as tail withdrawal response at 20 mg/kg, po after 1 hr; assay type: functional; summary of the method: as §2
Staphylococcus aureus = experiment: Antimicrobial activity against Staphylococcus aureus ATCC 6538 after 24 hrs by twofold serial dilution method; assay type: functional; conditions: ATCC 6538, 24 h; summary of the method: as §4
Escherichia coli = experiment: Antimicrobial activity against Escherichia coli ATCC 25922 after 24 hrs by twofold serial dilution method; assay type: functional; conditions: ATCC 25922, 24 h; summary of the method: as §4
Klebsiella pneumoniae = experiment: Antimicrobial activity against Klebsiella pneumoniae clinical isolate after 24 hrs by twofold serial dilution method; assay type: functional; summary of the method: as §4
Micrococcus luteus = experiment: Antimicrobial activity against Micrococcus luteus ATCC 21881 after 24 hrs by twofold serial dilution method; assay type: functional; conditions: ATCC 21881, 24 h; summary of the method: as §4
Pseudomonas aeruginosa = experiment: Antimicrobial activity against Pseudomonas aeruginosa ATCC 27853 after 24 hrs by twofold serial dilution method; assay type: functional; conditions: ATCC 27853, 24 h; summary of the method: as §4

Row | Structure (SMILES) | Activity (Rattus norvegicus [1]) [%] | Activity (Rattus norvegicus [2]) [%] | Activity (Rattus norvegicus [3]) [%] | Activity (Rattus norvegicus [4]) | Activity (Rattus norvegicus [5]) [%] | Activity (Rattus norvegicus [6]) [%] | Activity (Rattus norvegicus [7]) [%] | MIC (Bacillus subtilis) [mg/L] | LD50 at 24 h [8] [mg/kg] | Activity (Rattus norvegicus [9]) [%] | Activity (Rattus norvegicus [10]) [%] | Activity (Rattus norvegicus [11]) [%] | Activity (Rattus norvegicus [12]) [%] | MIC (Staphylococcus aureus) [mg/L] | MIC (Escherichia coli) [mg/L] | MIC (Klebsiella pneumoniae) [mg/L] | MIC (Micrococcus luteus) [mg/L] | MIC (Pseudomonas aeruginosa) [mg/L]
1 | CCOC(=O)Nc1nnc(SCC(=O)Nc2c(C)n(C)n(-c3ccccc3)c2=O)s1 | 33 | 23 | 35 | Non-toxic | 28 | 17 | 29 | 100 (≈ 223 µM) | > 3000 | 15 | 27 | 19 | 17 |  |  |  |  | 
2 | CCOC(=O)/C(C#N)=C1/SC(C(=O)Nc2c(C)n(C)n(-c3ccccc3)c2=O)=C(N)N1c1ccccc1 | 53 | 38 | 30 | Non-toxic | 67 | 26 | 29 | 12.5 (≈ 24.2 µM) | > 3000 | 50 | 31 | 29 | 32 | 12.5 (≈ 24.2 µM) | 50 (≈ 96.8 µM) | 50 (≈ 96.8 µM) | 25 (≈ 48.4 µM) | 50 (≈ 96.8 µM)
3 | Cc1c(NC(=O)CSc2nnc(NC(=S)Nc3ccc(Cl)cc3)s2)c(=O)n(-c2ccccc2)n1C |  |  |  |  |  |  |  |  |  |  |  |  |  | 100 (≈ 183 µM) |  |  |  | 
4 | Cc1c(NC(=O)/C(C#N)=C2\SC=C(c3ccc(Cl)cc3)N2c2ccc(Cl)cc2)c(=O)n(-c2ccccc2)n1C | 60 | 41 | 35 | Non-toxic | 58 | 40 | 29 | 100 (≈ 174 µM) | > 3000 | 64 | 39 | 29 | 34 |  |  |  |  | 
5 | Cc1c(NC(=O)CSc2nnc(NC(=S)Nc3ccccc3)s2)c(=O)n(-c2ccccc2)n1C | 19 | 21 | 26 | Non-toxic | 46 | 31 | 23 |  | > 3000 | 43 | 20 | 26 | 27 | 100 (≈ 195 µM) |  |  |  | 
6 | Cc1c(NC(=O)/C(C#N)=C2\SCC(=O)N2c2ccccc2)c(=O)n(-c2ccccc2)n1C | 53 | 23 | 13 | Non-toxic | 34 | 31 | 29 | 100 (≈ 224 µM) | > 3000 | 20 | 17 | 19 | 22 | 50 (≈ 112 µM) | 50 (≈ 112 µM) | 50 (≈ 112 µM) | 100 (≈ 224 µM) | 50 (≈ 112 µM)
7 | CC(=O)Nc1nnc(SCC(=O)Nc2c(C)n(C)n(-c3ccccc3)c2=O)s1 | 60 | 46 | 43 | Non-toxic | 55 | 37 | 29 |  | > 3000 | 60 | 39 | 43 | 30 | 100 (≈ 239 µM) |  |  |  | 
8 | Cc1c(NC(=O)/C(C#N)=C2\SC=C(c3ccc(Cl)cc3)N2c2ccccc2)c(=O)n(-c2ccccc2)n1C | 58 | 33 | 39 | Non-toxic | 43 | 29 | 37 |  | > 3000 | 43 | 44 | 43 | 22 | 100 (≈ 185 µM) |  |  |  | 
9 | CC1(C)S[C@@H]2[C@H](NC(=O)[C@H](N)c3ccccc3)C(=O)N2[C@H]1C(=O)O.O.O.O [AMPICILLIN TRIHYDRATE] |  |  |  |  |  |  |  | 12.5 |  |  |  |  |  | 6.25 | 6.25 | 12.5 | 12.5 | 12.5
10 | Cc1c(NC(=O)c2sc(=S)n(-c3ccccc3)c2N)c(=O)n(-c2ccccc2)n1C | 50 | 41 | 35 | Non-toxic | 67 | 37 | 20 | 100 (≈ 229 µM) | > 3000 | 50 | 34 | 43 | 19 |  |  |  |  | 
11 | Cc1c(NC(=O)c2sc(=S)n(-c3ccccc3)c2NC(=S)Nc2ccc(Cl)cc2)c(=O)n(-c2ccccc2)n1C |  |  |  |  |  |  |  | 12.5 (≈ 20.6 µM) |  |  |  |  |  | 25 (≈ 41.2 µM) | 25 (≈ 41.2 µM) | 50 (≈ 82.3 µM) |  | 50 (≈ 82.3 µM)
12 | Cc1c(NC(=O)c2sc(=S)n(-c3ccc(Cl)cc3)c2NC(=S)Nc2ccc(Cl)cc2)c(=O)n(-c2ccccc2)n1C |  |  |  |  |  |  |  | 100 (≈ 156 µM) |  |  |  |  |  |  |  |  |  | 
13 | Cc1c(NC(=O)C2=C(N)N(c3ccccc3)C(=C(C#N)C#N)S2)c(=O)n(-c2ccccc2)n1C | 62 | 38 | 26 | Non-toxic | 72 | 40 | 40 | 100 (≈ 213 µM) | > 3000 | 46 | 32 | 40 | 27 |  |  |  |  | 
14 | Cc1c(NC(=O)c2sc(=S)n(-c3ccc(Cl)cc3)c2NC(=S)Nc2ccccc2)c(=O)n(-c2ccccc2)n1C |  |  |  |  |  |  |  |  |  |  |  |  |  | 100 (≈ 165 µM) |  |  |  | 
15 | Cc1c(NC(=O)/C(C#N)=C2\SC=C(c3ccc(Br)cc3)N2c2ccccc2)c(=O)n(-c2ccccc2)n1C |  |  |  |  |  |  |  | 100 (≈ 171 µM) |  |  |  |  |  |  |  |  |  | 
16 | Cc1c(NC(=O)CSc2nnc(N)s2)c(=O)n(-c2ccccc2)n1C | 62 | 49 | 26 | Non-toxic | 76 | 43 | 29 |  | > 3000 | 71 | 39 | 38 | 42 |  |  |  |  | 
17 | Cc1c(NC(=O)c2sc(=S)n(-c3ccc(Cl)cc3)c2NC(=O)Nc2ccccc2)c(=O)n(-c2ccccc2)n1C | 72 | 49 | 26 | Non-toxic | 44 | 37 | 31 | 100 (≈ 169 µM) | > 3000 | 49 | 42 | 40 | 18 |  |  |  |  | 
18 | Cc1nc2c(sc(=S)n2-c2ccc(Cl)cc2)c(=O)n1-c1c(C)n(C)n(-c2ccccc2)c1=O |  |  |  |  |  |  |  | 100 (≈ 202 µM) |  |  |  |  |  |  |  |  | 100 (≈ 202 µM) | 
19 | Cc1c(NC(=O)/C(C#N)=C2\SCC(=O)N2c2ccc(Cl)cc2)c(=O)n(-c2ccccc2)n1C |  |  |  |  |  |  |  | 25 (≈ 52.1 µM) |  |  |  |  |  | 50 (≈ 104 µM) | 25 (≈ 52.1 µM) | 100 (≈ 208 µM) | 12.5 (≈ 26 µM) | 50 (≈ 104 µM)
20 | Cc1c(NC(=O)c2sc(=S)n(-c3ccc(Cl)cc3)c2N)c(=O)n(-c2ccccc2)n1C |  |  |  |  |  |  |  | 100 (≈ 212 µM) |  |  |  |  |  |  |  |  | 100 (≈ 212 µM) | 
